Yeast fitness data for 167 variants are collected here from the RNAGym collection of RNA variant scans (doi:10.1126/science.aae0568).

First the molecules themselves.
B1: tRNA (parent)
chain: GUUCCGUUGGCGUAAUGGUAACGCGUCUCCCUCCUAAGGAGAAGACUGCGGGUUCGAGUCCCGUACGGAACG

Fewer inactive variants are shown than the library holds.

Variants of B1 are the subject of this data set. Description: yeast fitness relative to wild type (ratio to wild type); higher = fitter; tRNA-Arg(CCU), competitive growth, 37 C, YPD. In short, it runs like this: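 For this measurement, the tRNA-Arg(CCU) gene was varied by chemical synthesis at a 3% per-site mutation rate across 69 sites, and each variant was placed at the native genomic locus in Saccharomyces cerevisiae. The pooled strains went through a 24-hour competition in YPD at 37°C in six parallel replicates, with amplicons from start and end populations read by 100-nucleotide paired-end sequencing. Darwinian fitness relative to wild type followed from the change in each genotype's frequency. Genotypes needed ≥ 100 starting reads, and estimates < 0.5 were set to 0.5.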
For the variant A36G G52C, the yeast fitness is 0.674.

A36G G52A: the yeast fitness amounted to 0.744.

Consider A36U A37U C55A G63C, for which the yeast fitness is at most 0.5.

In the case of A36G A65C G68C, the yeast fitness was at most 0.5.

For A36G G38C, the yeast fitness worked out at 0.719.

A36G G48A U53G: the yeast fitness was at most 0.5.

Turning to A36G U54C, the yeast fitness stood at 0.906.

Turning to A36G U54G, the yeast fitness was determined as 0.66.

With A36U G48A C49A, the yeast fitness was at most 0.5.

A36U G41C A45U C49U C60U: the yeast fitness is at most 0.5.

For A36U A70G, the yeast fitness amounted to 0.607.

Consider A36U A70C, for which the yeast fitness worked out at 0.799.

As to A36U C49G U54A A57C G68A, the yeast fitness was at most 0.5.

As for A36U A40U A57G, the yeast fitness is at most 0.5.

As to A36G A45C U47C G48A, the yeast fitness is at most 0.5.

For A36G C60U A70U, the yeast fitness was at most 0.5.

For A36G G50C, the yeast fitness turned out to be 0.723.

For A36U A45C C49G G67A, the yeast fitness was determined as 0.548.

For the variant A36U G50C, the yeast fitness was determined as 0.587.

Consider A36G G50C U64C, for which the yeast fitness was 1.18.

Turning to A36U C61G, the yeast fitness was found to be 0.698.

A36G G44A C46U: the yeast fitness was found to be 0.992.

As to A36G C66U, the yeast fitness was 0.949.

For the variant A36G C66A, the yeast fitness stood at 0.683.

As for A36G G48C, the yeast fitness amounted to 0.905.

Consider A36G G68A, for which the yeast fitness was found to be 0.905.

As for A36G G41C C60G, the yeast fitness came out at 0.682.

As for A36G A45G A65U, the yeast fitness worked out at 0.54.

With A36G G52A C62G, the yeast fitness is at most 0.5.

For the variant A36U A37C A70G, the yeast fitness was at most 0.5.

With A36G A65U A70C, the yeast fitness worked out at 0.684.

In the case of A36G C60U C61U, the yeast fitness is 0.625.

Consider A36G C55G A65G, for which the yeast fitness was at most 0.5.

On to A36U G51A G58C U59A, for which the yeast fitness was at most 0.5.

As for A36G C61U A70U, the yeast fitness is 0.755.

In the case of A36G C60G, the yeast fitness is 0.629.

Take A36G C60U: the yeast fitness is 0.793.

With A36G U59C A69U, the yeast fitness amounted to 0.783.

For A36U C61U A65U, the yeast fitness was at most 0.5.

On to A36G G38C G52C A57U, for which the yeast fitness was at most 0.5.

Take A36G G41C: the yeast fitness came to 0.955.

For A36G A45C A69U, the yeast fitness came to 0.806.

Regarding A36G U54A C62U, the yeast fitness was at most 0.5.

On to A36U A42U C49U A69C, for which the yeast fitness is at most 0.5.

In the case of A36U A42U C49U, the yeast fitness came to 0.576.

For A36G C49A, the yeast fitness was 0.799.

On to A36G C49G, for which the yeast fitness was determined as 0.776.

As to A36U A40U A65C C66U, the yeast fitness was at most 0.5.

As for A36G C60A A70G, the yeast fitness was at most 0.5.

For the variant A36U A37G A40C, the yeast fitness was at most 0.5.

A36U: the yeast fitness came to 0.714.

Consider A36G U59A A65C A70C, for which the yeast fitness was at most 0.5.

As for A36U A45U A57U, the yeast fitness is at most 0.5.

With A36U C55U A65C, the yeast fitness was at most 0.5.

In the case of A36G G58A, the yeast fitness was 0.898.

Regarding A36G G58C, the yeast fitness came out at 0.943.

In the case of A36G A45G A65U G67U, the yeast fitness was at most 0.5.

As to A36U C49A G52A, the yeast fitness was at most 0.5.

For the variant A36U G48A C49A G68A, the yeast fitness is at most 0.5.

With A36U C49G A69U, the yeast fitness was at most 0.5.

With A36U A45G C49A C66U A70G, the yeast fitness is at most 0.5.

As for A36G A45G C49U, the yeast fitness was found to be 0.578.

As for A36G G38C G52C A57U A69U A70G, the yeast fitness is at most 0.5.

For A36G G48A C49G U59A, the yeast fitness was at most 0.5.

Consider A36G C49U C66G, for which the yeast fitness was at most 0.5.

For A36U C49U U54C, the yeast fitness is at most 0.5.

Regarding A36U C49A A69U, the yeast fitness came out at 0.565.

Turning to A36G C60A C61G A65U, the yeast fitness was at most 0.5.

On to A36G U64A G67C, for which the yeast fitness is at most 0.5.

On to A36G C55A C66A, for which the yeast fitness is at most 0.5.

A36G C49U C61U: the yeast fitness worked out at 0.654.

Regarding A36G G63A A69U, the yeast fitness stood at 0.688.

Turning to A36G C55A C60U, the yeast fitness was at most 0.5.

Turning to A36U G39C A57U, the yeast fitness is at most 0.5.

A36G U59C: the yeast fitness stood at 1.18.

As for A36G C61U C66U, the yeast fitness amounted to 0.543.

With A36U C55G, the yeast fitness was at most 0.5.

As for A36G A65U G67A, the yeast fitness was 0.502.

On to A36U G50U A57U, for which the yeast fitness is 0.616.

In the case of A36U A42C, the yeast fitness turned out to be 0.595.

Consider A36U G51A, for which the yeast fitness came out at 0.61.

In the case of A36U G51C, the yeast fitness was 0.612.

On to A36U C62G, for which the yeast fitness was determined as 0.623.

For the variant A36U G41A C49G, the yeast fitness stood at 0.601.

Take A36G G56C: the yeast fitness worked out at 0.686.

In the case of A36G G56A, the yeast fitness worked out at 1.01.

As for A36U C46G, the yeast fitness was 0.655.

In the case of A36G U53A C62A, the yeast fitness is at most 0.5.

Consider A36G C46G G63A, for which the yeast fitness amounted to 0.652.

Consider A36U A45U C46U U53C, for which the yeast fitness is at most 0.5.

Turning to A36G C55U, the yeast fitness was 0.743.

Turning to A36G A57C A65U, the yeast fitness was at most 0.5.

In the case of A36U G38A A40G, the yeast fitness is at most 0.5.

With A36U A45G C66U A70G, the yeast fitness is at most 0.5.

For the variant A36U G48C C55G, the yeast fitness is at most 0.5.

For A36U C49G G52C, the yeast fitness was at most 0.5.

For A36U A37U A45U A65G, the yeast fitness was at most 0.5.

Consider A36U A45U G52C, for which the yeast fitness is at most 0.5.

Regarding A36U A43G C46A G48C A70C, the yeast fitness was at most 0.5.

In the case of A36U C60A A70U, the yeast fitness is at most 0.5.

A36U G44A A70G: the yeast fitness is at most 0.5.

Regarding A36G A65C, the yeast fitness is 0.9.

With A36G A65G, the yeast fitness is 0.831.

Turning to A36G G41A A43G C60U A70C, the yeast fitness is at most 0.5.

On to A36G U64A, for which the yeast fitness was 0.796.

As for A36U A69C, the yeast fitness stood at 0.629.

As for A36U A69G, the yeast fitness was determined as 0.617.

In the case of A36G C61G A70C, the yeast fitness is 0.661.

As for A36U C49U, the yeast fitness came to 0.585.

For the variant A36U C49G, the yeast fitness turned out to be 0.607.

With A36U G38A C49G C60G A70G, the yeast fitness was 0.592.

A36U A57G G63C: the yeast fitness was 0.563.

As for A36G A57C, the yeast fitness turned out to be 0.645.

Turning to A36G A57U, the yeast fitness was 0.859.

For the variant A36U A43C, the yeast fitness was 0.569.

As for A36U A43G, the yeast fitness is 0.745.

With A36U A45U C66U, the yeast fitness worked out at 0.535.

For A36U C46G C62A A69C, the yeast fitness stood at 0.562.

Take A36U A40C C62U A65C: the yeast fitness was at most 0.5.

Consider A36G A45G, for which the yeast fitness worked out at 0.944.

A36G A45U: the yeast fitness was found to be 1.04.

Turning to A36G A45C, the yeast fitness was 1.01.

As to A36U A37G A40C C66U, the yeast fitness amounted to 0.636.

As for A36U C66A, the yeast fitness is at most 0.5.

With A36G C55A G67C, the yeast fitness is at most 0.5.

As to A36G C49G G63A A69C A70C, the yeast fitness was at most 0.5.

For A36G C61A, the yeast fitness was found to be 0.766.

In the case of A36G C61U, the yeast fitness worked out at 0.891.

As for A36G G39C, the yeast fitness is 0.787.

As to A36G G39A, the yeast fitness came to 0.954.

Take A36G C55A A69U: the yeast fitness is 0.635.

Regarding A36U C46G U54C C62A A69C, the yeast fitness is at most 0.5.

As to A36U C46A C66A, the yeast fitness is at most 0.5.

For the variant A36G G63C, the yeast fitness came out at 0.724.

With A36G G63A, the yeast fitness was found to be 0.944.

Regarding A36G G48A C49G, the yeast fitness was 0.63.

As for A36G G41A C60G A65G, the yeast fitness was at most 0.5.

Take A36U C62G G63A: the yeast fitness is 0.569.

On to A36G A69C, for which the yeast fitness was 1.05.

Take A36G A69U: the yeast fitness stood at 1.02.

Take A36G G67A: the yeast fitness is 0.864.

Regarding A36G G67U, the yeast fitness stood at 0.901.

Consider A36G G68C A69U, for which the yeast fitness is 0.547.

Take A36G G44C: the yeast fitness came out at 0.981.

Turning to A36G G44U, the yeast fitness is 0.711.

On to A36U G39A A42C G50U G63A, for which the yeast fitness is 0.535.

As for A36U G39A A45G, the yeast fitness was at most 0.5.

As for A36U A40U G44C C60U, the yeast fitness is at most 0.5.

On to A36G A57G C62A, for which the yeast fitness was 0.549.

Turning to A36U G39C C61U, the yeast fitness was at most 0.5.

Take A36U G50A U59G: the yeast fitness is at most 0.5.

Take A36U C46U G51A U64C: the yeast fitness was determined as 0.597.

On to A36G A45U A65U, for which the yeast fitness is 0.572.

On to A36U A45C C49U, for which the yeast fitness is at most 0.5.

Turning to A36G C46G C49U, the yeast fitness is 0.763.

On to A36G C46U, for which the yeast fitness worked out at 0.952.

Consider A36G C46U A69U, for which the yeast fitness was found to be 0.841.

For the variant A36U A45C, the yeast fitness turned out to be 0.6.

Turning to A36U A45U, the yeast fitness is 0.728.

As for A36G U47A A69C, the yeast fitness worked out at 0.68.

As for A36U A40C A45U C62G G63A, the yeast fitness is at most 0.5.

With A36G C49U A70C, the yeast fitness turned out to be 0.663.

A36G G39A U47A G68C: the yeast fitness is at most 0.5.

Regarding A36G C46U A57C, the yeast fitness was at most 0.5.

As for A36U G50A A69U, the yeast fitness is at most 0.5.

A36G C49U G58C: the yeast fitness is 0.655.

As to A36G C62A G63C, the yeast fitness is at most 0.5.
